{
  "source": "paper PMC5338879",
  "about": "(Journal of Hypertension, 2016)",
  "key": {"[1]": {"details": "intranasal administration; cited from earlier work"}, "[2]": {"system": "premenopausal women with female sexual dysfunction", "assay": "Treatment-emergent adverse events, 12-week double-blind treatment", "assay_type": "in vivo, human", "details": "all bremelanotide dosages; no marked dosage dependence", "summary_of_the_method": "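Adverse events were queried at every clinic visit after screening. Physical examination, vital signs, 12-lead ECG and clinical laboratory tests were also performed. Events were tabulated in all participants given at least one double-blind dose.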"}, "[3]": {"assay": "Plasma pharmacokinetics after in-clinic subcutaneous doses", "assay_type": "in vivo, human", "details": "for Cmax, mean: plasma, LC-MS/MS", "summary_of_the_method": "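Blood was sampled predose and at 0.5, 1.0 and 2.0 h postdose at both double-blind in-clinic sc dosing visits (0.75, 1.25 or 1.75 mg). Plasma was assayed by validated LC-MS/MS. Noncompartmental analysis gave Cmax, Tmax, […] and AUC(0–2). For each dose level and visit, mean Cmax, range and coefficient of variation were reported.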"}, "[4]": {"system": "premenopausal women with female sexual dysfunction", "assay": "Protocol-directed blood pressure-related withdrawals after randomization", "assay_type": "in vivo, human", "summary_of_the_method": "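Ambulatory BP records were screened manually and programmatically for SBP ≥150 mmHg, DBP ≥95 mmHg, SBP rise ≥30 mmHg or DBP rise ≥15 mmHg. Flagged reports went to safety staff, including a hypertension expert blinded to treatment, who also reviewed activities, HR and other medications. Participants meeting the prespecified criteria (absolute level, change from baseline, duration) were withdrawn.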"}, "[5]": {"details": "high sc doses, men with erectile dysfunction; cited from earlier work"}, "[6]": {"system": "men with erectile dysfunction", "details": "single sc doses of 4–6 mg; cited from earlier work"}, "[7]": {"system": "premenopausal women with female sexual dysfunction", "assay": "Ambulatory BP and heart rate monitoring after in-clinic subcutaneous doses", "assay_type": "in vivo, human", "details": "for Increase in ambulatory SBP relative to placebo (abstract): second of two doses, 0 to 4-h postdose interval", "summary_of_the_method": "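Premenopausal women aged ≥21 years were randomized 1:1:1:1 to placebo or 0.75, 1.25 or 1.75 mg sc (anterior thigh or abdomen). The ambulatory monitor was fitted before each in-clinic dose and recorded at 15-min intervals. Baseline was the single-blind in-clinic placebo dose, and changes were placebo-subtracted over 0–4, >4–8, >8–24 and 0–24 h. SBP shifts were counted per 15 min against thresholds of 10/15 mmHg change and 150/160 mmHg absolute.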"}, "[8]": {"details": "initial in-clinic dose, linear regression, all dose levels"}},
  "note": "“Also recorded” adds a separate entry of the source.",
  "data": [
    {"smiles": "CCCC[C@H](NC(C)=O)C(=O)N[C@H]1CC(=O)NCCCC[C@@H](C(=O)O)NC(=O)[C@H](Cc2c[nH]c3ccccc23)NC(=O)[C@H](CCCN=C(N)N)NC(=O)[C@@H](Cc2ccccc2)NC(=O)[C@H](Cc2cnc[nH]2)NC1=O", "note": "[bremelanotide]", "values": [
      {"measurement": "Variability in bioavailability", "setting": "[1]", "value": "wide variability in bioavailability"},
      {"measurement": "Most common adverse events", "setting": "[2]", "value": "nausea, flushing, and headache"},
      {"measurement": "Dose proportionality of pharmacokinetics", "setting": "[3]; 0.75, 1.25, 1.75 mg sc, both in-clinic doses", "value": "dose proportionality; also recorded: dose-proportional increases in concentrations"},
      {"measurement": "Cmax", "setting": "[3]; human, in vivo, sc, 0.75 mg", "value": 37.5, "unit": "ng/mL"},
      {"measurement": "Cmax, mean", "setting": "[3]; second in-clinic dose 0.75 mg sc, n 89", "value": 37.3, "unit": "ng/mL"},
      {"measurement": "Cmax, mean", "setting": "[3]; second in-clinic dose 1.25 mg sc, n 84", "value": 60.1, "unit": "ng/mL"},
      {"measurement": "Cmax, mean", "setting": "[3]; second in-clinic dose 1.75 mg sc, n 88", "value": 77.7, "unit": "ng/mL"},
      {"measurement": "Participants withdrawn after randomization (BP-related)", "setting": "[4]; after a 0.75-mg dose, of 100", "value": 4, "unit": "%"},
      {"measurement": "Participants withdrawn after randomization (BP-related)", "setting": "[4]; after a 1.25-mg dose, of 99", "value": 9, "unit": "%"},
      {"measurement": "Participants withdrawn after randomization (BP-related)", "setting": "[4]; after a 1.75-mg dose, of 98", "value": 7, "unit": "%"},
      {"measurement": "Tmax", "setting": "[5]", "value": "0.5 to 1", "unit": "h"},
      {"measurement": "mean half-life", "setting": "[5]", "value": "1.9 to 2.7", "unit": "h"},
      {"measurement": "Transient increases in clinic SBP", "setting": "[6]", "value": "4–5 mmHg"},
      {"measurement": "Proportion of SBP shift events lasting 15 min or less", "setting": "[7]; after bremelanotide dosing", "value": 88, "unit": "%"},
      {"measurement": "Number of clinically important shifts in SBP (>10 or >15 mmHg) lasting more than 30 min", "setting": "[7]; all bremelanotide doses", "value": "three"},
      {"measurement": "Patients with SBP increase at least 15 mmHg for more than 30 min", "setting": "[7]; any bremelanotide group", "value": "No patient"},
      {"measurement": "Patients with SBP more than 180 mmHg for more than 15 min", "setting": "[7]; any bremelanotide group", "value": "No patient; also recorded: no sustained elevations"},
      {"measurement": "Relationship between maximal change in HR and Cmax", "setting": "[7]; [8]", "value": "no relationship observed"},
      {"measurement": "Relationship between maximal change in SBP and Cmax", "setting": "[7]; [8]", "value": "no relationship observed"},
      {"measurement": "Duration of peak increases in ambulatory BP", "setting": "[7]; sc doses, typically", "value": "less than 15 min"},
      {"measurement": "Increase in ambulatory SBP relative to placebo (abstract)", "setting": "[7]; 1.25 mg sc, P 0.076", "value": 3.0, "unit": "mmHg"},
      {"measurement": "Increase in ambulatory SBP relative to placebo (abstract)", "setting": "[7]; 1.75 mg sc, P 0.027", "value": 3.2, "unit": "mmHg"},
      {"measurement": "Mean HR reductions", "setting": "[7]; subcutaneous doses, up to 8 h following administration", "value": "4.6–6.6 bpm"}
    ]}
  ]
}
